# ChEMBL document CHEMBL5661968, “Antitumor activity of ZSTK474, a new phosphatidylinositol 3-kinase inhibitor” (J Natl Cancer Inst, 2006)
# Activity calls are given as the source filed them. No cut-off for these calls is given here.
# Assays:
# WiDr = test: Antitumor activity against human WiDr cells xenografted in nude mouse assessed as inhibition of tumor growth at 400 mg/kg, po administered on day 0 to 13 except for day 3 and 10 measured after 14 days; assay type: functional, organism-based; details: time 14.0 day
# How it was run: (§1)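 Female BALB/c-background nude mice were implanted s.c. with 3 × 3 × 3 mm tumor fragments. At 100–300 mm3 tumor volume (day 0), groups of five were randomized and dosed orally at 400 mg/kg on days 0–13, skipping days 3 and 10. Caliper volume was (L×W2)/2, relative to day 0 (RTV). T/C% on day 14 = 100 × mean treated RTV / mean control RTV.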
# [1] = Growth inhibition of human HBC4 cells measured after 48 hrs by sulforhodamine B assay; assay type: functional
# How it was run: (§2)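 JFCR39 panel lines were grown in RPMI 1640 with 5% FBS, penicillin and streptomycin at 37 °C in 5% CO2. After 48 h of drug exposure, total cellular protein was measured by sulforhodamine B staining. GI50 was calculated by a previously described method.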
# HCC 2998 = test: Growth inhibition of human HCC 2998 cells measured after 48 hrs by sulforhodamine B assay; assay type: functional; how it was run: as §2
# SF-295 = test: Growth inhibition of human SF-295 cells measured after 48 hrs by sulforhodamine B assay; assay type: functional; how it was run: as §2
# SK-OV-3 = test: Growth inhibition of human SK-OV-3 cells measured after 48 hrs by sulforhodamine B assay; assay type: functional; how it was run: as §2
# A549 [2] = test: Downregulation of cyclin D1 expression in human A549 cells at 0.5 uM measured after 30 mins by Western blotting analysis; assay type: functional, cell-based
# How it was run: (§3)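 A549 cells were lysed in Tris-HCl pH 7.4 buffer with NaF, pyrophosphate, Na3VO4, EDTA, aprotinin, PMSF, 0.5% NP-40 and 0.1% SDS. Lysates were run on SDS-PAGE and blotted to PVDF. Blots were probed with rabbit anti-cyclin D1 polyclonal (1:200), then HRP anti-rabbit IgG, and detected by ECL chemiluminescence.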
# [3] = target: Forkhead box protein O3 (Homo sapiens) (UniProt O43524); test: Inhibition of FKHRL1 phosphorylation in Thr-32 residue human A549 cells measured after 3 hrs by immunoblotting analysis; assay type: cell-based; details: dose <= 2.0 µM
# How it was run: (§4)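 A549 cells treated over 0 to 2.0 μM; lysed in 10 mM Tris–HCl pH 7.4, 50 mM NaCl, NaF, pyrophosphate, vanadate, EDTA, protease inhibitors, 0.5% NP-40, 0.1% SDS; proteins resolved by SDS-PAGE, blotted to PVDF, probed with phospho-specific antibodies, HRP secondary, ECL detection.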
# SNB-78 = test: Growth inhibition of human SNB-78 cells measured after 48 hrs by sulforhodamine B assay; assay type: functional; how it was run: as §2
# NCI-H23 = test: Growth inhibition of human NCI-H23 cells measured after 48 hrs by sulforhodamine B assay; assay type: functional; how it was run: as §2
# MKN-7 = test: Growth inhibition of human MKN-7 cells measured after 48 hrs by sulforhodamine B assay; assay type: functional; how it was run: as §2
# OVCAR-8 = test: Growth inhibition of human OVCAR-8 cells measured after 48 hrs by sulforhodamine B assay; assay type: functional; how it was run: as §2
# [4] = Residual PI3K activity in human A549 cell lysate at 1 uM preincubated with compound for 5 mins followed by [gamma-32p]-ATP addition measured after 20 mins by immunoprecipitation based liquid scintillation spectroscopic analysis relative to control; details: A549, 25 min
# A549 [5] = test: Reversible inhibition of PI3K in human A549 cell lysate at 1 uM preincubated with compound for 5 mins followed by [gamma-32p]-ATP addition measured after 20 mins by immunoprecipitation based liquid scintillation spectroscopic analysis; assay type: subcellular; details: time 25.0 min
# How it was run: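 Anti-p85 immunoprecipitates from A549 lysate treated 5 min with 1 μM compound, then split: one aliquot washed four times in 100 mM NaCl, 20 mM Tris pH 7.5 to remove free inhibitor, the other unwashed; both assayed with [γ-32P]ATP and phosphatidylinositol, PI3P counted by scintillation.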
# DMS-114 = test: Growth inhibition of human DMS-114 cells measured after 48 hrs by sulforhodamine B assay; assay type: functional; how it was run: as §2
# HCT-116 = test: Growth inhibition of human HCT-116 cells measured after 48 hrs by sulforhodamine B assay; assay type: functional; how it was run: as §2
# A549 [6] = test: Downregulation of cyclin D1 expression in human A549 cells measured after 3 hrs by immunoblotting analysis; assay type: functional, cell-based; details: dose <= 2.0 µM; how it was run: as §3
# [7] = target: Dual specificity mitogen-activated protein kinase kinase 2 (Homo sapiens) (UniProt P36507); test: Inhibition of MEK2 phosphorylation at Ser-217/221 residues in human A549 cells measured after 3 hrs by immunoblotting analysis; details: dose <= 2.0 µM
# [8] = Toxicity in nude mouse xenografted with human PC-3 cells assessed as change in body weight at 400 mg/kg, po administered on day 0 to 13 except for day 3 and 10 measured after 28 days (reference value: 17 %); assay type: organism-based; details: in vivo, 672 h, time 28 day
# KM12 = test: Growth inhibition of human KM12 cells measured after 48 hrs by sulforhodamine B assay; assay type: functional; how it was run: as §2
# A549 [9] = test: Induction of apoptosis in human A549 cells assessed as increase in apoptotic cells at 10 uM measured after 48 hrs by propidium iodide staining based flow cytometric analysis; assay type: functional, cell-based
# How it was run: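 Cells harvested, washed in ice-cold PBS, fixed in 70% ethanol, washed twice in ice-cold PBS, treated with RNase A (500 μg/mL) at 37 °C for 1 h, stained with propidium iodide (25 μg/mL); DNA content read by flow cytometry.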
# MKN-74 = test: Growth inhibition of human MKN74 cells measured after 48 hrs by sulforhodamine B assay; assay type: functional; how it was run: as §2
# MDA-MB-231 = test: Growth inhibition of human MDA-MB-231 cells measured after 48 hrs by sulforhodamine B assay; assay type: functional; how it was run: as §2
# ACHN = test: Growth inhibition of human ACHN cells measured after 48 hrs by sulforhodamine B assay; assay type: functional; how it was run: as §2
# A549 [10] = test: Antitumor activity against human A549 cells xenografted in nude mouse assessed as inhibition of tumor growth at 400 mg/kg, po administered on day 0 to 13 except for day 3 and 10 measured after 14 days; assay type: functional, organism-based; details: time 14.0 day; how it was run: as §1
# MCF7 = test: Growth inhibition of human MCF7 cells measured after 48 hrs by sulforhodamine B assay; assay type: functional; how it was run: as §2
# HCT-15 = test: Growth inhibition of human HCT-15 cells measured after 48 hrs by sulforhodamine B assay; assay type: functional; how it was run: as §2
# [11] = target: Ribosomal protein S6 kinase beta-1 (Homo sapiens) (UniProt P23443); test: Inhibition of p70S6K phosphorylation at Thr-389 residue in human A549 cells measured after 3 hrs by immunoblotting analysis; assay type: cell-based; details: dose <= 2.0 µM; how it was run: as §4
# [12] = Growth inhibition of human HBC5 cells measured after 48 hrs by sulforhodamine B assay; assay type: functional; how it was run: as §2
# MKN-1 = test: Growth inhibition of human MKN-1 cells measured after 48 hrs by sulforhodamine B assay; assay type: functional; how it was run: as §2
# PC-3 = test: Growth inhibition of human PC-3 cells measured after 48 hrs by sulforhodamine B assay; assay type: functional; how it was run: as §2
# SF-539 = test: Growth inhibition of human SF-539 cells measured after 48 hrs by sulforhodamine B assay; assay type: functional; how it was run: as §2
# [13] = target: Glycogen synthase kinase-3 beta (Homo sapiens) (UniProt P49841); test: Inhibition of GSK-3beta phosphorylation at Ser9 residue in human A549 cells at 0.5 uM measured after 30 mins by Western blotting analysis; assay type: cell-based
# SNB-75 = test: Growth inhibition of human SNB-75 cells measured after 48 hrs by sulforhodamine B assay; assay type: functional; how it was run: as §2
# Sequence of Dual specificity mitogen-activated protein kinase kinase 2 (Homo sapiens) (P36507 whole entry): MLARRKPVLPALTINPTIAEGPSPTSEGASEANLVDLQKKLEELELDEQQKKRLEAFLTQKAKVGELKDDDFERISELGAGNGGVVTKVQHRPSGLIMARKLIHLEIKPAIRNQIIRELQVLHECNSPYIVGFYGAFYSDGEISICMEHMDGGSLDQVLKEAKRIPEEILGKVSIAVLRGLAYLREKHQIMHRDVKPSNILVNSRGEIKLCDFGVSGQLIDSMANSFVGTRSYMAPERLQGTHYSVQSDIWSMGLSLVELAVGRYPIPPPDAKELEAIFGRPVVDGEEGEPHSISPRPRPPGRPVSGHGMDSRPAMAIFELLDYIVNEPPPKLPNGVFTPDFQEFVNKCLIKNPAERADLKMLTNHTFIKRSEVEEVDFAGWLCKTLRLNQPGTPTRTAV
# Sequence of Glycogen synthase kinase-3 beta (Homo sapiens) (P49841 whole entry, looked up): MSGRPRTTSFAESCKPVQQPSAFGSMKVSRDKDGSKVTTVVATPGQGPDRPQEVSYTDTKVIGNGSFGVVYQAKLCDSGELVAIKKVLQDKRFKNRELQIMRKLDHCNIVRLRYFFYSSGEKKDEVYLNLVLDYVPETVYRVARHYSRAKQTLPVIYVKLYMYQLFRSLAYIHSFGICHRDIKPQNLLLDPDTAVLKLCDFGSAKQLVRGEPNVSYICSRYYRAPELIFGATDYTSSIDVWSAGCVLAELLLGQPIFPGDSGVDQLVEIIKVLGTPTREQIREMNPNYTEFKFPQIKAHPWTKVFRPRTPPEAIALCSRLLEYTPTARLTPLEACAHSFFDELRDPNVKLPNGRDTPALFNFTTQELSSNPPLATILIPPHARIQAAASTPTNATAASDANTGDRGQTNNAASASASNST
# Sequence of Forkhead box protein O3 (Homo sapiens) (O43524 whole entry): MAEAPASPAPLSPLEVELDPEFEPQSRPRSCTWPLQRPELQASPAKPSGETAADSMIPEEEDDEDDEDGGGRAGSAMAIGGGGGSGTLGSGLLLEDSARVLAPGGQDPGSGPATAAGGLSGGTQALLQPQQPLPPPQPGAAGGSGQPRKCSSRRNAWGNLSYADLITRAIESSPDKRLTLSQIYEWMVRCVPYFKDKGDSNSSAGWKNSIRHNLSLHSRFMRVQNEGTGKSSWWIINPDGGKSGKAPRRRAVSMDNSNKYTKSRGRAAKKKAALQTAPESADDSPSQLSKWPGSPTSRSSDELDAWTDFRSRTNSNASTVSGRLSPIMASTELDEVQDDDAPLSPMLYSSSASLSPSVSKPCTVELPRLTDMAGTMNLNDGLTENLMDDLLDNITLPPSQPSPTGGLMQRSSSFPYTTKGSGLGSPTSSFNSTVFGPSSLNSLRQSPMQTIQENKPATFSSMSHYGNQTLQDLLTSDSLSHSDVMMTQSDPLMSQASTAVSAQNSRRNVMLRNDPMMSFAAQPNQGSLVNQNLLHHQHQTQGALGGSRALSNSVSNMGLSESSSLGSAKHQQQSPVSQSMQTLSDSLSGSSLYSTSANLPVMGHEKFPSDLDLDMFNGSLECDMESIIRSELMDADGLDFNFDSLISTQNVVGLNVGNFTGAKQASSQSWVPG
# Sequence of Ribosomal protein S6 kinase beta-1 (Homo sapiens) (P23443 whole entry, looked up): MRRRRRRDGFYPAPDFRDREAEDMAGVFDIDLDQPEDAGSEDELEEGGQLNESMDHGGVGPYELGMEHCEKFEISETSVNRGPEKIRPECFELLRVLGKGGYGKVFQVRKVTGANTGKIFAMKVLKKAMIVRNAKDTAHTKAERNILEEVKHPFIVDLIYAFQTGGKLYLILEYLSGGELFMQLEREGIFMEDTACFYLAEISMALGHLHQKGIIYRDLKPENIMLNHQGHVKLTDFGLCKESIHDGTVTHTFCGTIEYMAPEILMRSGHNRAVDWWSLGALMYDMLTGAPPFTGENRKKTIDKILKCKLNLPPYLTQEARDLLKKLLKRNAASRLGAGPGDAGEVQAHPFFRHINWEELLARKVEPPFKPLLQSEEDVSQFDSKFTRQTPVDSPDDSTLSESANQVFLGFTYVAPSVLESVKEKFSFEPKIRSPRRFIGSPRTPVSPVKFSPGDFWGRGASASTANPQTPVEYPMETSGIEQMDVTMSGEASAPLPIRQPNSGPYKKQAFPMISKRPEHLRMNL
smiles,measurement,setting,value
FC(F)c1nc2ccccc2n1-c1nc(N2CCOCC2)nc(N2CCOCC2)n1 [ZSTK-474],Activity,WiDr,Active
same,GI50,[1],240 nM
same,GI50,HCC 2998,245 nM
same,GI50,SF-295,186 nM
same,GI50,SK-OV-3,331 nM
same,Activity,A549 [2],Active
same,inhibition,[3],Dose-Dependent Effect
same,GI50,SNB-78,55 nM
same,GI50,NCI-H23,339 nM
same,GI50,MKN-7,1320 nM
same,GI50,OVCAR-8,1050 nM
same,"level, % of control at 1 µM",[4],4.7%
same,inhibition,A549 [5],Active
same,GI50,DMS-114,295 nM
same,GI50,HCT-116,1510 nM
same,Activity,A549 [6],Dose-Dependent Effect
same,inhibition,[7],inactive
same,Activity,[8],17%
same,GI50,KM12,1660 nM
same,Activity,A549 [9],inactive
same,GI50,MKN-74,617 nM
same,GI50,MDA-MB-231,562 nM
same,GI50,ACHN,407 nM
same,Activity,A549 [10],Active
same,GI50,MCF7,45.7 nM
same,GI50,HCT-15,513 nM
same,inhibition,[11],Dose-Dependent Effect
same,GI50,[12],28.2 nM
same,GI50,MKN-1,224 nM
same,GI50,PC-3,38 nM
same,GI50,SF-539,347 nM
same,inhibition,[13],Active
same,GI50,SNB-75,45.7 nM
